M5 ag = agonists of human muscarinic M5 receptor (CHRM5); P08912; CHO-K1 hM5 cells, Fluo-8 calcium fluorescence; 0% DMSO wells, 100% maximal acetylcholine response; activation, % at 3 µM; 360,000 tested, 0.19% active; AID 624037;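 active = activation above the run's mean over test compounds plus 3 SD, cut at about 23% in these data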;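 note: signal is peak over basal fluorescence ratio across the kinetic read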
Target sequence (P08912 whole entry, looked up): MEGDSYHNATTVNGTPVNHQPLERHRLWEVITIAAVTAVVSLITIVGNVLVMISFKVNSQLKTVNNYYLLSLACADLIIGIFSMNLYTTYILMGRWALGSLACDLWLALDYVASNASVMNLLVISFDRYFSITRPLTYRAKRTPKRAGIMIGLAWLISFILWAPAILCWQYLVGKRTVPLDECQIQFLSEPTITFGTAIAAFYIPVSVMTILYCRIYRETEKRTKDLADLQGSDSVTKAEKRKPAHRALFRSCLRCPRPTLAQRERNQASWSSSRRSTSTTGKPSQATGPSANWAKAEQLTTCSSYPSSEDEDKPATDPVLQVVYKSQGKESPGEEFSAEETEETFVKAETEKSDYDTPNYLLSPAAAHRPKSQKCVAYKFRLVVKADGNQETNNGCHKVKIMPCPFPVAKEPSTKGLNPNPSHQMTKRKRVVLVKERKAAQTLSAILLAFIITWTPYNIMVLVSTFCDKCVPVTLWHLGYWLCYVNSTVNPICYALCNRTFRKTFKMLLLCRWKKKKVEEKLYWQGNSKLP
M4 antag = CHRM4 antagonism in calcium assay; P08173; CHO-hM4 cells, ACh EC80, Fluo-8 calcium fluorescence; inhibition, % at 3 µM; 360,000 tested, 0.73% active;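 active = inhibition above its plate's cutoff, the mean inhibition of sample wells plus 3 SD, cut at about 27% in these data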;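 note: 0% = acetylcholine EC80 with DMSO and 100% = DMSO without agonist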
M5 PAM = CHRM5 positive allosteric modulation; P08912; CHO-K1 hM5, Fluo-8 calcium, ACh EC20 PAM; 0% = ACh EC20, 100% = ACh EC100; activation, % at 3 µM; 360,000 tested, 0.3% active; AID 624038;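 active = activation above the run cutoff, the mean activation of all test compounds plus 3 SD, cut at about 18% in these data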
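Assay system: CHO-K1 hM5 cells. Also added: acetylcholine at EC20 concentration, added after compound. Dosing: 3 µM, single dose. Times: compound preincubation 140 s before EC20 acetylcholine addition. Signal: Fluo-8 calcium fluorescence. Measure: % activation relative to EC20 and EC100 ACh responses. Repeats: singlicate, one well per test compound.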
M4 PAM = CHRM4 positive allosteric modulation; 360,000 tested, 0.4% active; CHO-K1 hM4/Gqi5, Fluo-8 calcium fluorescence, ACh EC20; 0% = ACh EC20, 100% = maximal ACh; activation, % at 3 µM;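 active = activation above its plate's cutoff, the mean activation of sample wells plus 3 SD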
CHRM5 antagonist = blocks acetylcholine activation of human M5 receptor. inhibition, % at 3 µM. 360,000 tested, 0.59% active. CHO-hM5 cells, Fluo-8 calcium fluorescence, ACh EC80. AID 624040;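 active = inhibition above a per-plate cutoff, the mean of that plate's test compounds plus 3 SD, cut at about 27% in these data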;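 note: 0% = acetylcholine EC80 with DMSO and 100% = DMSO without agonist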
CHRM4 agonist = CHRM4 agonism in calcium assay; P08173; CHO-K1 hM4/Gqi5, Fluo-8 calcium fluorescence; vehicle 0%, full acetylcholine response 100%; activation, % at 3 µM; 360,000 tested, 0.14% active;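 active = activation above the run mean over all test wells plus 3 SD, cut at about 32% in these data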;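 note: peak over basal fluorescence ratio per well then scaled between controls; 0% = DMSO wells and 100% = acetylcholine at EC100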
Numbers without * were called inactive. This is a sample that favours compounds with a hit; in the whole collection about 1.9% have one here.

SMILES	M5 ag	M4 antag	M5 PAM	M4 PAM	CHRM5 antagonist	CHRM4 agonist
CCN(CC)S(=O)(=O)c1ccc(Oc2ccccc2)c(N)c1	-1	6	9	2	8	4
Fc1c(F)c(F)c(/C=N/NC(=S)Nc2cccnc2)c(F)c1F	-2	-9	7	19*	-6	3
c1cc2c3c(cccc3c1)C(N1CCOCC1)=N2	-5	-1	9	-7	12	1
O=C1NC(=S)NC1(c1ccccc1)c1ccccc1	-11	41*	-14	-9	9	0
O=C(Nc1ccc(F)cc1)C(c1ccnc2ccccc12)N1CCN(c2cccc(C(F)(F)F)n2)CC1 (stereo not given)	6	-4	3	0	2	6
CCOC(CNC(=O)c1ccc2c(c1)ncn2-c1cccc(F)c1)OCC	-1	4	-11	-4	28*	1
CCN(CC)CCNC(=O)C12CC3CC(C)(CC(C)(C3)C1)C2	-7	15	-13	-13	9	2
Cc1c(N2C(=O)C3C4C=CC(C4)C3C2=O)c(=O)n(-c2ccccc2)n1C (stereo not given)	5	-6	9	13	4	1
COc1cccc(NC(=O)c2nc(S(C)(=O)=O)ncc2Cl)c1	-2	36*	-3	-3	18	-1
CCNC(=O)C1(c2ccccc2)CCCC1	1	4	5	9	-1	1
COc1cccc(CNC(=O)C2Cc3cc(S(=O)(=O)N4CCCC4)ccc3N2C(C)=O)c1OC (stereo not given)	-4	-2	-1	17*	0	1
CN1CCN(NC(=O)C2CC2)CC1	-6	33*	5	24	-2	2
O=C(C(=O)N1CCC(Cc2ccccc2)CC1)c1cccs1	-3	0	-2	11	4	5
CCN1/C(=C/c2ccc3cc(C)ccc3[n+]2CC)Sc2cc(C)ccc21	8	17	-22	-17	42*	11
O=C(NC(Cc1ccccc1)C(=O)O)/C(=C/c1ccc(Br)cc1)NC(=O)c1ccc(Br)o1 (stereo not given)	-4	-1	-5	19*	9	0
CC(C)Cn1c(N)c(C(=O)CCl)c(=O)n(C)c1=O	5	3	-4	3	10	3
O=C(c1ccccc1)N1CCN2C(=O)c3ccccc3C12c1ccc(Cl)cc1 (stereo not given)	-11	-5	-14	-2	6	1
CCOC(=O)c1cc(-c2ccccc2)nn1CCC#N	2	-4	4	4	3	0
O=C(Nc1nnc([C@@H]2C[C@H](O)[C@@H](CO)O2)s1)c1cccc2ccccc12	1	4	0	-4	-8	0
COc1ccc(C(=O)N/C(=C\c2ccccc2)C(=O)N2CCOCC2)cc1	-1	-10	-4	19*	-6	2
CCN1C(=O)/C(=C\N2CCCCCC2)SC1=S	-6	69*	-22	-22	32*	2
O=C(NC1CCCC1)C(C1CC1)n1c(C2CCCC2)nc2ccccc21 (stereo not given)	-1	-21	0	6	5	1
O=C(CN1CCN(c2ccc([N+](=O)[O-])cc2)CC1)c1ccccc1	-3	29*	-4	-16	9	2
Cn1c(-c2ccc3c(c2)OCO3)cnc1NCc1ccc(Cl)cc1	-7	14	-10	-28	3	1
COC(=O)[C@H](C)NC(=O)NCCC1=CCCCC1	-1	-4	-4	-5	10	0
C[C@@H]1O[C@H](CCc2cccc(Cl)c2)CC2=C1C(=O)OC(C)(C)O2	-4	1	-8	-3	6	-1
CC1=C2CCCC[C@@]23C2C(=O)N(C)C(=O)[C@@H]2ON3OC1 (stereo not given in full)	2	-4	6	15	-9	2

Screens: PubChem BioAssay, The Scripps Research Institute Molecular Screening Center
